According to ChEMBL document CHEMBL3045423, “Cynodontin: a fungal metabolite with antifungal properties” (J Agric Food Chem, 2003):
≈ marks a conversion by molar mass, not a printed value. Calls of active or inactive are those of the source. No cut-off for these calls is given here.

Assays:
Cucumis melo = assay: Phytotoxicity in Cucumis melo (muskmelon) assessed as seed germination at 250 mg/mL applied as seed dressings after 8 to 14 days (reference value: 90 +/- 2%); type: organism-based; conditions: in vivo
Solanum melongena = assay: Phytotoxicity in Solanum melongena (eggplant) assessed as seed germination at 250 mg/mL applied as seed dressings after 8 to 14 days (reference value: 84.7 +/- 2.3%); type: organism-based; conditions: in vivo
Lactuca sativa = assay: Phytotoxicity in Lactuca sativa (lettuce) assessed as seed germination at 250 mg/mL applied as seed dressings after 8 to 14 days (reference value: 90 +/- 5.3%); type: organism-based; conditions: in vivo
Capsicum annuum = assay: Phytotoxicity in Capsicum annuum (pepper) assessed as seed germination at 250 mg/mL applied as seed dressings after 8 to 14 days (reference value: 84.7 +/- 4.6%); type: organism-based; conditions: in vivo
Cucumis sativus = assay: Phytotoxicity in Cucumis sativus (cucumber) assessed as seed germination at 250 mg/mL applied as seed dressings after 8 to 14 days (reference value: […] +/- 1.2%); type: organism-based; conditions: in vivo
Botrytis cinerea [1] = assay: Antifungal activity against Botryotinia fuckeliana assessed as mycelial growth inhibition after 4 to 8 days; type: functional; conditions: read-out: ED50 (the source's name)
In short: (§1)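 Test substance added in acetone (solvent at most 0.8% in treated and control plates) to sterilized potato dextrose agar. Plates inoculated with 0.5 cm mycelial blocks and incubated in the dark at 25 °C for 4-8 days depending on species. Linear growth inhibition estimated from colony diameter.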

Sclerotinia minor = assay: Antifungal activity against Sclerotinia minor assessed as mycelial growth inhibition after 4 to 8 days; type: functional; conditions: read-out: ED50 (the source's name); in short: as §1
Sclerotinia sclerotiorum = assay: Antifungal activity against Sclerotinia sclerotiorum assessed as mycelial growth inhibition after 4 to 8 days; type: functional; conditions: read-out: ED50 (the source's name); in short: as §1
Solanum lycopersicum = assay: Phytotoxicity in Solanum lycopersicum (tomato) assessed as seed germination at 250 mg/mL applied as seed dressings after 8 to 14 days (reference value: 94 +/- 2%); type: organism-based; conditions: in vivo
Botrytis cinerea [2] = assay: Antifungal activity against Botryotinia fuckeliana assessed as inhibition of conidia germination at 1 to 10 ug/mL after 5 hr by light adverse phase microscopic analysis; type: functional, organism-based
In short: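 B. cinerea conidia (10^6/mL in water) applied as 0.2 mL droplets onto water-agar (agar plus deionized water) with or without test substance added in acetone. Incubated 5 h in the dark at 25 °C. Percent germination scored from 200 conidia per dish under light microscopy.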

Brassica oleracea [3] = assay: Phytotoxicity in Brassica oleracea (cabbage) assessed as seed germination at 250 mg/mL applied as seed dressings after 8 to 14 days (reference value: 90 +/- 5.3%); type: organism-based; conditions: in vivo
[4] = tested on: Brassica oleracea var. botrytis (cauliflower); assay: Phytotoxicity in Brassica oleracea var. botrytis assessed as seed germination at 250 mg/mL applied as seed dressings after 8 to 14 days (reference value: 97.3 +/- 1.2%); conditions: in vivo
Verticillium dahliae = assay: Antifungal activity against Verticillium dahliae assessed as mycelial growth inhibition after 4 to 8 days; type: functional; conditions: read-out: ED50 (the source's name); in short: as §1
Brassica oleracea [5] = assay: Phytotoxicity in Brassica oleracea (broccoli) assessed as seed germination at 250 mg/mL applied as seed dressings after 8 to 14 days (reference value: […] +/- 4.2%); type: organism-based; conditions: in vivo

SMILES	Activity (Cucumis melo) [%]	Activity (Solanum melongena) [%]	Activity (Lactuca sativa) [%]	Activity (Capsicum annuum) [%]	Activity (Cucumis sativus) [%]	EC50 (Botrytis cinerea [1]) [µg/mL]	EC50 (Sclerotinia minor) [µg/mL]	EC50 (Sclerotinia sclerotiorum) [µg/mL]	Activity (Solanum lycopersicum) [%]	inhibition (Botrytis cinerea [2])	Activity (Brassica oleracea [3]) [%]	Activity [4] [%]	EC50 (Verticillium dahliae) [µg/mL]	Activity (Brassica oleracea [5]) [%]
Cc1cc(O)c2c(c1O)C(=O)c1c(O)ccc(O)c1C2=O [Cynodontin]	90.7	82.7	96.7	84.7	94	5.25 (≈ 18.3 µM)	4.31 (≈ 15.1 µM)	5.52 (≈ 19.3 µM)	95.3	inactive	89.3	96.7	11.5 (≈ 40.3 µM)	88
O=C1c2ccccc2C(=O)c2ccccc21 [ANTHRAQUINONE]		82.7	88	85.3		> 100	> 100	> 100		inactive	88		> 100	87.3
Cc1cc(O)c2c(c1)C(=O)c1cccc(O)c1C2=O [CHRYSOPHANOL]						> 100	74.1 (≈ 292 µM)	> 100		inactive			> 100	
Cc1cc(O)c2c(c1)C(=O)c1cc(O)cc(O)c1C2=O [EMODIN]						41.2 (≈ 153 µM)	38.9 (≈ 144 µM)	66.5 (≈ 246 µM)		inactive			> 100	
